Measurements reported in ChEMBL document CHEMBL4257460, “Synthesis and antifungal activity of novel oxazolidin-2-one-linked 1,2,3-triazole derivatives” (2017).
Values after ≈ are worked out from the molar mass of the structure shown.

How the values were obtained:
Format in all cases: functional
[1] = test system: Aspergillus fumigatus; assay: Antifungal activity against Aspergillus fumigatus ATCC 16907 by M38-A guideline based method
How it was run: (§1)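 Broth microdilution per CLSI (M38-A for filamentous fungi, M27-A3 for yeasts), in MOPS-buffered RPMI-1640 medium. Itraconazole served as the reference antifungal. The MIC was read as the endpoint and expressed in µg/mL.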

[2] = test system: Candida tropicalis; assay: Antifungal activity against Candida tropicalis ATCC 13803 by M27-A3 guideline based method; how it was run: as §1
[3] = test system: Nakaseomyces glabratus; assay: Antifungal activity against Candida glabrata ATCC 34138 by M27-A3 guideline based method; how it was run: as §1
[4] = test system: Pichia kudriavzevii; assay: Antifungal activity against Candida krusei ATCC 14243 by M27-A3 guideline based method; how it was run: as §1
[5] = test system: Rhizopus arrhizus; assay: Antifungal activity against Rhizopus oryzae ATCC 10329by M38-A guideline based method; how it was run: as §1
[6] = test system: Candida albicans; assay: Antifungal activity against Candida albicans ATCC 10231 by M27-A3 guideline based method; how it was run: as §1
[7] = test system: Mucor hiemalis; assay: Antifungal activity against Mucor hiemalis ATCC 8690 by M38-A guideline based method; how it was run: as §1
[8] = test system: Cutaneotrichosporon cutaneum; assay: Antifungal activity against Trichosporon cutaneum ATCC 28592 by M38-A guideline based method; how it was run: as §1
[9] = test system: Candida parapsilosis; assay: Antifungal activity against Candida parapsilosis ATCC 22019 by M27-A3 guideline based method; conditions: Lodderomyces parapsilosis; how it was run: as §1
[10] = test system: Cyberlindnera jadinii; assay: Antifungal activity against Candida utilis ATCC 9226 by M27-A3 guideline based method; conditions: Williopsis jadinii; how it was run: as §1

## CC(=O)c1nnn(CCn2c(-c3ccccc3)c(-c3ccccc3)oc2=O)c1C
[1]
  MIC: 16 µg/mL (≈ 41.2 µM)
[2]
  MIC: 8 µg/mL (≈ 20.6 µM)
[3]
  MIC: 2 µg/mL (≈ 5.15 µM)
[4]
  MIC: 8 µg/mL (≈ 20.6 µM)
[5]
  MIC: 8 µg/mL (≈ 20.6 µM)
[6]
  MIC: 8 µg/mL (≈ 20.6 µM)
[7]
  MIC: 16 µg/mL (≈ 41.2 µM)
[8]
  MIC: 8 µg/mL (≈ 20.6 µM)
[9]
  MIC: 4 µg/mL (≈ 10.3 µM)
[10]
  MIC: 8 µg/mL (≈ 20.6 µM)

## Cc1ccc(S(=O)(=O)c2nnn(CCn3c(-c4ccccc4)c(-c4ccccc4)oc3=O)c2-c2ccc(Cl)s2)cc1
[1]
  MIC: 16 µg/mL (≈ 26.5 µM)
[2]
  MIC: 8 µg/mL (≈ 13.3 µM)
[3]
  MIC: 2 µg/mL (≈ 3.32 µM)
[4]
  MIC: 2 µg/mL (≈ 3.32 µM)
[5]
  MIC: 16 µg/mL (≈ 26.5 µM)
[6]
  MIC: 8 µg/mL (≈ 13.3 µM)
[7]
  MIC: 16 µg/mL (≈ 26.5 µM)
[8]
  MIC: 8 µg/mL (≈ 13.3 µM)
[9]
  MIC: 4 µg/mL (≈ 6.63 µM)
[10]
  MIC: 8 µg/mL (≈ 13.3 µM)

## Cc1ccc(-c2c(S(=O)(=O)c3ccc(C)cc3)nnn2CCn2c(-c3ccccc3)c(-c3ccccc3)oc2=O)cc1
[1]
  MIC: 8 µg/mL (≈ 13.9 µM)
[2]
  MIC: 8 µg/mL (≈ 13.9 µM)
[3]
  MIC: 2 µg/mL (≈ 3.47 µM)
[4]
  MIC: 8 µg/mL (≈ 13.9 µM)
[5]
  MIC: 16 µg/mL (≈ 27.7 µM)
[6]
  MIC: 1 µg/mL (≈ 1.73 µM)
[7]
  MIC: 16 µg/mL (≈ 27.7 µM)
[8]
  MIC: 8 µg/mL (≈ 13.9 µM)
[9]
  MIC: 0.25 µg/mL (≈ 0.434 µM)
[10]
  MIC: 4 µg/mL (≈ 6.94 µM)

## Cc1ccc(S(=O)(=O)c2nnn(CCn3c(-c4ccccc4)c(-c4ccccc4)oc3=O)c2-c2cccs2)cc1
[1]
  MIC: 8 µg/mL (≈ 14.1 µM)
[2]
  MIC: 8 µg/mL (≈ 14.1 µM)
[3]
  MIC: 1 µg/mL (≈ 1.76 µM)
[4]
  MIC: 8 µg/mL (≈ 14.1 µM)
[5]
  MIC: 16 µg/mL (≈ 28.1 µM)
[6]
  MIC: 8 µg/mL (≈ 14.1 µM)
[7]
  MIC: 16 µg/mL (≈ 28.1 µM)
[8]
  MIC: 8 µg/mL (≈ 14.1 µM)
[9]
  MIC: 8 µg/mL (≈ 14.1 µM)
[10]
  MIC: 8 µg/mL (≈ 14.1 µM)

## CCC(C)n1ncn(-c2ccc(N3CCN(c4ccc(OCC5COC(Cn6cncn6)(c6ccc(Cl)cc6Cl)O5)cc4)CC3)cc2)c1=O (stereo not given) [ITRACONAZOLE]
[1]
  MIC: 1 µg/mL (≈ 1.42 µM)
[2]
  MIC: 0.06 µg/mL (≈ 0.085 µM)
[3]
  MIC: 1 µg/mL (≈ 1.42 µM)
[4]
  MIC: 0.25 µg/mL (≈ 0.354 µM)
[5]
  MIC: 1 µg/mL (≈ 1.42 µM)
[6]
  MIC: 0.03 µg/mL (≈ 0.0425 µM)
[7]
  MIC: 4 µg/mL (≈ 5.67 µM)
[8]
  MIC: 8 µg/mL (≈ 11.3 µM)
[9]
  MIC: 0.06 µg/mL (≈ 0.085 µM)
[10]
  MIC: 0.25 µg/mL (≈ 0.354 µM)

## Cc1ccc(S(=O)(=O)c2nnn(CCn3c(-c4ccccc4)c(-c4ccccc4)oc3=O)c2-c2cccc([N+](=O)[O-])c2)cc1
[1]
  MIC: 16 µg/mL (≈ 26.3 µM)
[2]
  MIC: 8 µg/mL (≈ 13.2 µM)
[3]
  MIC: 0.12 µg/mL (≈ 0.197 µM)
[4]
  MIC: 8 µg/mL (≈ 13.2 µM)
[5]
  MIC: 16 µg/mL (≈ 26.3 µM)
[6]
  MIC: 8 µg/mL (≈ 13.2 µM)
[7]
  MIC: 16 µg/mL (≈ 26.3 µM)
[8]
  MIC: 2 µg/mL (≈ 3.29 µM)
[9]
  MIC: 0.5 µg/mL (≈ 0.823 µM)
[10]
  MIC: 8 µg/mL (≈ 13.2 µM)

## N#Cc1nnn(CCn2c(-c3ccccc3)c(-c3ccccc3)oc2=O)c1-c1ccccc1
[1]
  MIC: 16 µg/mL (≈ 36.9 µM)
[2]
  MIC: 8 µg/mL (≈ 18.5 µM)
[3]
  MIC: 0.12 µg/mL (≈ 0.277 µM)
[4]
  MIC: 0.5 µg/mL (≈ 1.15 µM)
[5]
  MIC: 16 µg/mL (≈ 36.9 µM)
[6]
  MIC: 8 µg/mL (≈ 18.5 µM)
[7]
  MIC: 2 µg/mL (≈ 4.61 µM)
[8]
  MIC: 8 µg/mL (≈ 18.5 µM)
[9]
  MIC: 8 µg/mL (≈ 18.5 µM)
[10]
  MIC: 8 µg/mL (≈ 18.5 µM)

## Cc1ccc(S(=O)(=O)c2nnn(CCn3c(-c4ccccc4)c(-c4ccccc4)oc3=O)c2-c2ccccc2)cc1
[1]
  MIC: 2 µg/mL (≈ 3.55 µM)
[2]
  MIC: 8 µg/mL (≈ 14.2 µM)
[3]
  MIC: 1 µg/mL (≈ 1.78 µM)
[4]
  MIC: 0.5 µg/mL (≈ 0.889 µM)
[5]
  MIC: 16 µg/mL (≈ 28.4 µM)
[6]
  MIC: 8 µg/mL (≈ 14.2 µM)
[7]
  MIC: 4 µg/mL (≈ 7.11 µM)
[8]
  MIC: 8 µg/mL (≈ 14.2 µM)
[9]
  MIC: 8 µg/mL (≈ 14.2 µM)
[10]
  MIC: 8 µg/mL (≈ 14.2 µM)

## Cc1ccc(S(=O)(=O)c2nnn(CCn3c(-c4ccccc4)c(-c4ccccc4)oc3=O)c2-c2ccc(Cl)cc2)cc1
[1]
  MIC: 4 µg/mL (≈ 6.7 µM)
[2]
  MIC: 8 µg/mL (≈ 13.4 µM)
[3]
  MIC: 4 µg/mL (≈ 6.7 µM)
[4]
  MIC: 8 µg/mL (≈ 13.4 µM)
[5]
  MIC: 16 µg/mL (≈ 26.8 µM)
[6]
  MIC: 8 µg/mL (≈ 13.4 µM)
[7]
  MIC: 16 µg/mL (≈ 26.8 µM)
[8]
  MIC: 8 µg/mL (≈ 13.4 µM)
[9]
  MIC: 8 µg/mL (≈ 13.4 µM)
[10]
  MIC: 8 µg/mL (≈ 13.4 µM)

## O=C(c1ccccc1)c1nnn(CCn2c(-c3ccccc3)c(-c3ccccc3)oc2=O)c1-c1ccccc1
[1]
  MIC: 16 µg/mL (≈ 31.2 µM)
[2]
  MIC: 8 µg/mL (≈ 15.6 µM)
[3]
  MIC: 2 µg/mL (≈ 3.9 µM)
[4]
  MIC: 8 µg/mL (≈ 15.6 µM)
[5]
  MIC: 16 µg/mL (≈ 31.2 µM)
[6]
  MIC: 8 µg/mL (≈ 15.6 µM)
[7]
  MIC: 16 µg/mL (≈ 31.2 µM)
[8]
  MIC: 8 µg/mL (≈ 15.6 µM)
[9]
  MIC: 8 µg/mL (≈ 15.6 µM)
[10]
  MIC: 8 µg/mL (≈ 15.6 µM)

## Cc1ccc(S(=O)(=O)c2nnn(CCn3c(-c4ccccc4)c(-c4ccccc4)oc3=O)c2-c2ccc([N+](=O)[O-])cc2)cc1
[1]
  MIC: 2 µg/mL (≈ 3.29 µM)
[2]
  MIC: 8 µg/mL (≈ 13.2 µM)
[3]
  MIC: 4 µg/mL (≈ 6.58 µM)
[4]
  MIC: 0.25 µg/mL (≈ 0.411 µM)
[5]
  MIC: 16 µg/mL (≈ 26.3 µM)
[6]
  MIC: 4 µg/mL (≈ 6.58 µM)
[7]
  MIC: 16 µg/mL (≈ 26.3 µM)
[8]
  MIC: 8 µg/mL (≈ 13.2 µM)
[9]
  MIC: 8 µg/mL (≈ 13.2 µM)
[10]
  MIC: 4 µg/mL (≈ 6.58 µM)
